{"source": "ChEMBL document CHEMBL3232922", "about": "“Discovery and SAR of 6-alkyl-2,4-diaminopyrimidines as histamine H₄ receptor antagonists” (J Med Chem, 2014)", "key": {"hERG (KCNH2)": {"biological_target": "hERG (KCNH2) (Homo sapiens, UniProt Q12809)", "sequence (Q12809 whole entry)": "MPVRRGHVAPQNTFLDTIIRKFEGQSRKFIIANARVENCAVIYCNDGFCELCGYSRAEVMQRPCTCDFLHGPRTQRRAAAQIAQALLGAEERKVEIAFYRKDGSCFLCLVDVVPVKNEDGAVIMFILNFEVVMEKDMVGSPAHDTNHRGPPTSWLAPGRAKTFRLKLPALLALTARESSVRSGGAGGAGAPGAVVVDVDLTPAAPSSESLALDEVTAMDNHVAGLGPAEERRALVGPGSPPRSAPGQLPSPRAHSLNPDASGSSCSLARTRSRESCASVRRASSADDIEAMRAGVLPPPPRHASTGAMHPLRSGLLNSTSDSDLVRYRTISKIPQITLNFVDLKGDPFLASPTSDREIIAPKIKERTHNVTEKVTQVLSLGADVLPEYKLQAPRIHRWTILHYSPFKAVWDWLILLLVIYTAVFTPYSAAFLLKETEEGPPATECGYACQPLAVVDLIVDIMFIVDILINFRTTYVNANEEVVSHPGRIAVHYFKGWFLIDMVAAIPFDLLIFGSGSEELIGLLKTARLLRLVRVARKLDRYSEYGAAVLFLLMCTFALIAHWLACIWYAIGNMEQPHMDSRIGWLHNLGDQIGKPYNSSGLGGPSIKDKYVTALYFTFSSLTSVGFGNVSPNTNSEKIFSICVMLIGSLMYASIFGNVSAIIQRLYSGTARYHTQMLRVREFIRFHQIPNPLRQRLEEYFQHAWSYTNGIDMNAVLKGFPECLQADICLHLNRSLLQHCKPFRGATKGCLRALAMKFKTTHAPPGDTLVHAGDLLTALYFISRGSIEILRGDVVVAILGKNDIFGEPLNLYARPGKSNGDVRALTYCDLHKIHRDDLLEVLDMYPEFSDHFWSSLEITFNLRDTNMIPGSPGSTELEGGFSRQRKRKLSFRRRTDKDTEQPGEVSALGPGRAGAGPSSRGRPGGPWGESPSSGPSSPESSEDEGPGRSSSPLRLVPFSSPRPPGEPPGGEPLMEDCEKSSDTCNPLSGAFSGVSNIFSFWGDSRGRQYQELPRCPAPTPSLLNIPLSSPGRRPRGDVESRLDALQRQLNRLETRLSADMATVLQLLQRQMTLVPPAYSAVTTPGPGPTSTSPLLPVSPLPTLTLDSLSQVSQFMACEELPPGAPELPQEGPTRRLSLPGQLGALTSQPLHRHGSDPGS", "experiment": "Inhibition of human ERG channel transfected in HEK293 cells assessed as reduction in delayed rectifier current at 3 uM by patch clamp assay", "type": "cell-based", "settings": "HEK293 cells transfected with human ERG channel"}, "[1]": {"experiment": "Half life in rat at 2 mg/kg, iv", "type": "ADME, organism-based", "parameters": "dose 2 mg/kg, route intravenous", "settings": "in vivo"}, "Canis familiaris [2]": {"test_system": "Canis familiaris", "experiment": "AUC in beagle dog at 2 mg/kg, iv", "type": "ADME, organism-based, Canis lupus familiaris, Plasma", "parameters": "dose 2 mg/kg, route intravenous", "settings": "in vivo"}, "[3]": {"experiment": "AUC in rat at 2 mg/kg, iv", "type": "ADME, organism-based", "parameters": "dose 2 mg/kg, route intravenous", "settings": "plasma"}, "[4]": {"experiment": "AUC in Sprague-Dawley rat at 10 mg/kg, po", "type": "ADME, organism-based", "parameters": "dose 10 mg/kg, route oral", "settings": "plasma"}, "[5]": {"experiment": "Tmax in beagle dog at 10 mg/kg, po", "type": "ADME, organism-based, Canis lupus familiaris", "parameters": "dose 10 mg/kg, route oral", "settings": "in vivo"}, "[6]": {"experiment": "Half life in beagle dog at 10 mg/kg, po", "type": "ADME, organism-based, Canis lupus familiaris", "parameters": "dose 10 mg/kg, route oral", "settings": "in vivo"}, "[7]": {"experiment": "Half life in rat microsomes", "type": "ADME, Microsome"}, "[8]": {"experiment": "Cmax in beagle dog at 10 mg/kg, po", "type": "ADME, organism-based, Canis lupus familiaris", "parameters": "dose 10 mg/kg, route oral", "settings": "in vivo"}, "Histamine H4 receptor [9]": {"biological_target": "T1, Histamine H4 receptor (Mus musculus, UniProt Q91ZY2)", "T1 sequence (Q91ZY2 whole entry)": "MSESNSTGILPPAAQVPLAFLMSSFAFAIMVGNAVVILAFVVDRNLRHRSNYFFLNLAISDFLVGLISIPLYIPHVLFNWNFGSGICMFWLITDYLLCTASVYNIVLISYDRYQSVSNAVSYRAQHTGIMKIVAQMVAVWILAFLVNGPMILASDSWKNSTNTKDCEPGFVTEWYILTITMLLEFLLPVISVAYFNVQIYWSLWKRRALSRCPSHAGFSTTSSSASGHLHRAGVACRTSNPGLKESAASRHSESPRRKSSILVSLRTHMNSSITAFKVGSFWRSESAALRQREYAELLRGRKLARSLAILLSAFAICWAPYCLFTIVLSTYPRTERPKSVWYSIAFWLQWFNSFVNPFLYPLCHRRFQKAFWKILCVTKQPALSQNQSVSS", "experiment": "Antagonist activity at mouse histamine H4 receptor expressed in SK-N-MC cells assessed as reduction of histamine-induced inhibition of cAMP-mediated beta-galactosidase reporter gene activity treated 10 mins prior to histamine challenge by microplate reader analysis", "type": "functional, cell-based", "settings": "read-out: pA2 (converted)"}, "[10]": {"experiment": "Permeability from apical to basolateral side in human Caco cells", "type": "ADME, cell-based", "settings": "Caco-2, read-out: permeability"}, "Rattus norvegicus [11]": {"test_system": "Rattus norvegicus", "experiment": "Clearance in Sprague-Dawley rat at 2 mg/kg, iv", "type": "ADME, organism-based", "parameters": "dose 2 mg/kg, route intravenous", "settings": "in vivo"}, "[12]": {"experiment": "Half life in beagle dog at 2 mg/kg, iv", "type": "ADME, organism-based, Canis lupus familiaris", "parameters": "dose 2 mg/kg, route intravenous", "settings": "in vivo"}, "Histamine H4 receptor [13]": {"biological_target": "T2, Histamine H4 receptor (Homo sapiens, UniProt Q9H3N8)", "T2 sequence (Q9H3N8 whole entry)": "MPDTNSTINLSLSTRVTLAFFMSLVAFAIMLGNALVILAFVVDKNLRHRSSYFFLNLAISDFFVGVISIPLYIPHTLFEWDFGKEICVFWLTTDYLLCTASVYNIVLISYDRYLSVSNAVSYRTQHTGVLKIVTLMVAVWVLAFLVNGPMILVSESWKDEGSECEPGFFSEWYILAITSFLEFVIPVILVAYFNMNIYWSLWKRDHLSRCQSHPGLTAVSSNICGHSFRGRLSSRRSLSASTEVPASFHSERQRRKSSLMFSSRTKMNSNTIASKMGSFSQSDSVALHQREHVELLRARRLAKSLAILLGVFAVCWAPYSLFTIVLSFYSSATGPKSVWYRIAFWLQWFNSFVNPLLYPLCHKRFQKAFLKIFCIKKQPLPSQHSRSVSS", "experiment": "Antagonist activity at human histamine H4 receptor expressed in SK-N-MC cells assessed as reduction of histamine-induced inhibition of cAMP-mediated beta-galactosidase reporter gene activity treated 10 mins prior to histamine challenge by microplate reader analysis", "type": "functional, cell-based", "settings": "read-out: pA2 (converted)"}, "Canis familiaris [14]": {"test_system": "Canis familiaris", "experiment": "Clearance in beagle dog at 2 mg/kg, iv", "type": "ADME, organism-based, Canis lupus familiaris", "parameters": "dose 2 mg/kg, route intravenous", "settings": "in vivo"}, "[15]": {"experiment": "Clearance in rat at 2 mg/kg, iv", "type": "ADME, organism-based", "parameters": "dose 2 mg/kg, route intravenous", "settings": "in vivo"}, "[16]": {"experiment": "Volume of distribution at steady state in beagle dog at 2 mg/kg, iv", "type": "ADME, organism-based, Canis lupus familiaris", "parameters": "dose 2 mg/kg, route intravenous", "settings": "in vivo, read-out: Vdss"}, "Histamine H4 receptor [17]": {"biological_target": "T1, Histamine H4 receptor", "experiment": "Displacement of [3H]histamine from mouse histamine H4 receptor expressed in SK-N-MC cells after 45 mins by competition binding analysis", "type": "cell-based", "outline": "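Transfected cells expressing the H4 receptor, competition against [3H]histamine. Ki is the geometric mean of at least three independent determinations (each in triplicate), calculated by the Cheng–Prusoff equation.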"}, "[18]": {"experiment": "Volume of distribution at steady state in rat at 2 mg/kg, iv", "type": "ADME, organism-based", "parameters": "dose 2 mg/kg, route intravenous", "settings": "in vivo, read-out: Vdss"}, "Histamine H3 receptor": {"biological_target": "Histamine H3 receptor (Homo sapiens, UniProt Q9Y5N1)", "sequence (Q9Y5N1 whole entry)": "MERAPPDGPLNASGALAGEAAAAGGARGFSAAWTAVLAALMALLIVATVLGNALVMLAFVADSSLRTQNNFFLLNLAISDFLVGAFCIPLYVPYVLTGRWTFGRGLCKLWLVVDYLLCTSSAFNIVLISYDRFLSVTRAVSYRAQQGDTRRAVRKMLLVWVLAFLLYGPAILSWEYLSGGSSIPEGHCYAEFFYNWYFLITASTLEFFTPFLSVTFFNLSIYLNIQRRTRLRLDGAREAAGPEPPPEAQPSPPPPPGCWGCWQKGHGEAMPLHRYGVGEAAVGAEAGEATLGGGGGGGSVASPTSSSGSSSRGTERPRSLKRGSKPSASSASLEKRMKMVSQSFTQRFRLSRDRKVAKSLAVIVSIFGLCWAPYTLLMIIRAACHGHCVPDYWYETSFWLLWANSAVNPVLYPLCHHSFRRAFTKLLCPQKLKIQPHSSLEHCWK", "experiment": "Displacement of [3H]N-alpha-methylhistamine from human recombinant histamine H3 receptor expressed in SK-N-MC cells after 45 mins by competition binding analysis", "type": "cell-based"}, "[19]": {"experiment": "Initial plasma concentration in Sprague-Dawley rat at 2 mg/kg, iv", "type": "ADME, organism-based", "parameters": "dose 2 mg/kg, route intravenous"}, "[20]": {"biological_target": "Voltage-gated inwardly rectifying potassium channel KCNH2 (Homo sapiens, UniProt Q12809)", "sequence (Q12809 whole entry)": "as the sequence (Q12809 whole entry) above", "experiment": "Inhibition of human ERG channel transfected in HEK293 cells assessed as reduction in delayed rectifier current by patch clamp assay", "type": "cell-based", "outline": "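The delayed rectifier current (IKr) was recorded in hERG-transfected HEK293 cells with the compound at 3 μM.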"}, "[21]": {"experiment": "Half life in human microsomes", "type": "ADME, Microsome"}, "[22]": {"experiment": "AUC in beagle dog at 10 mg/kg, po", "type": "ADME, organism-based, Canis lupus familiaris", "parameters": "dose 10 mg/kg, route oral", "settings": "plasma"}, "[23]": {"experiment": "Tmax in Sprague-Dawley rat at 10 mg/kg, po", "type": "ADME, organism-based", "parameters": "dose 10 mg/kg, route oral", "settings": "in vivo"}, "[24]": {"experiment": "Half life in Sprague-Dawley rat at 10 mg/kg, po", "type": "ADME, organism-based", "parameters": "dose 10 mg/kg, route oral", "settings": "in vivo"}, "[25]": {"experiment": "Permeability from basolateral to apical side in human Caco cells", "type": "ADME, cell-based", "settings": "Caco-2, read-out: permeability"}, "[26]": {"experiment": "Half life in rat at 10 mg/kg, po", "type": "ADME, organism-based", "parameters": "dose 10 mg/kg, route oral", "settings": "in vivo"}, "[27]": {"experiment": "Oral bioavailability in rat at 10 mg/kg", "type": "ADME, organism-based", "settings": "in vivo"}, "Histamine H4 receptor [28]": {"biological_target": "T2, Histamine H4 receptor", "experiment": "Displacement of [3H]histamine from human recombinant histamine H4 receptor expressed in SK-N-MC cells after 45 mins by competition binding analysis", "type": "cell-based"}, "[29]": {"experiment": "AUC in Sprague-Dawley rat at 2 mg/kg, iv", "type": "ADME, organism-based", "parameters": "dose 2 mg/kg, route intravenous", "settings": "plasma"}, "[30]": {"experiment": "Oral bioavailability in beagle dog at 10 mg/kg", "type": "ADME, organism-based, Canis lupus familiaris", "settings": "in vivo"}, "[31]": {"experiment": "Oral bioavailability in Sprague-Dawley rat at 10 mg/kg", "type": "ADME, organism-based", "settings": "in vivo"}, "Rattus norvegicus [32]": {"test_system": "Rattus norvegicus", "experiment": "Half life in Sprague-Dawley rat at 2 mg/kg, iv", "type": "ADME, organism-based", "parameters": "dose 2 mg/kg, route intravenous", "settings": "in vivo"}, "[33]": {"experiment": "Cmax in rat at 10 mg/kg, po", "type": "ADME, organism-based", "parameters": "dose 10 mg/kg, route oral", "settings": "in vivo"}, "Histamine H4 receptor [34]": {"biological_target": "T2, Histamine H4 receptor", "experiment": "Agonist activity at human H4 receptor", "settings": "read-out: EC50"}, "[35]": {"experiment": "Initial plasma concentration in beagle dog at 2 mg/kg, iv", "type": "ADME, organism-based, Canis lupus familiaris", "parameters": "dose 2 mg/kg, route intravenous"}, "Rattus norvegicus [36]": {"test_system": "Rattus norvegicus", "experiment": "Volume of distribution at steady state in Sprague-Dawley rat at 2 mg/kg, iv", "type": "ADME, organism-based", "parameters": "dose 2 mg/kg, route intravenous", "settings": "in vivo"}, "Histamine H4 receptor [37]": {"biological_target": "T1, Histamine H4 receptor", "experiment": "Partial agonist activity at mouse histamine H4 receptor"}, "[38]": {"experiment": "Cmax in Sprague-Dawley rat at 10 mg/kg, po", "type": "ADME, organism-based", "parameters": "dose 10 mg/kg, route oral", "settings": "in vivo"}}}
{"smiles": "Nc1nc(C2CCCC2)cc(N2CCNCC2)n1", "values": [{"measurement": "inhibition at 3 µM", "setting": "hERG (KCNH2)", "result": 21, "unit": "%"}, {"measurement": "half-life", "setting": "[1]", "result": 1.1, "unit": "h"}, {"measurement": "AUC", "setting": "Canis familiaris [2]", "result": 5.38, "unit": "µM·h"}, {"measurement": "AUC", "setting": "[3]", "result": 5, "unit": "µM·h"}, {"measurement": "AUC", "setting": "[4]", "result": 8.2, "unit": "µM·h"}, {"measurement": "Tmax", "setting": "[5]", "result": 4, "unit": "h"}, {"measurement": "half-life", "setting": "[6]", "result": 9.01, "unit": "h"}, {"measurement": "half-life", "setting": "[7]", "result": 1.43, "unit": "h"}, {"measurement": "Cmax", "setting": "[8]", "result": 1490, "unit": "nM"}, {"measurement": "Kb", "setting": "Histamine H4 receptor [9]", "result": 10, "unit": "nM"}, {"measurement": "Papp A→B", "setting": "[10]", "result": 32, "unit": "×10⁻⁶ cm/s"}, {"measurement": "CL", "setting": "Rattus norvegicus [11]", "result": 7.03, "unit": "mL/min/kg"}, {"measurement": "half-life", "setting": "[12]", "result": 10.8, "unit": "h"}, {"measurement": "Kb", "setting": "Histamine H4 receptor [13]", "result": 0.316, "unit": "nM"}, {"measurement": "CL", "setting": "Canis familiaris [14]", "result": 353.2, "unit": "mL/min/kg"}, {"measurement": "clearance", "setting": "[15]", "result": 10.5, "unit": "mL/min/kg"}, {"measurement": "Vd", "setting": "[16]", "result": 24.4, "unit": "L/kg"}, {"measurement": "Ki", "setting": "Histamine H4 receptor [17]", "result": 20, "unit": "nM"}, {"measurement": "Vd", "setting": "[18]", "result": 2.7, "unit": "L/kg"}, {"measurement": "Ki", "setting": "Histamine H3 receptor", "result": 24, "unit": "nM"}, {"measurement": "C0", "setting": "[19]", "result": 25000, "unit": "nM"}, {"measurement": "INH", "setting": "[20]", "result": "> 10", "unit": "µM"}, {"measurement": "half-life", "setting": "[21]", "result": "> 1.67", "unit": "h"}, {"measurement": "AUC", "setting": "[22]", "result": 30.8, "unit": "µM·h"}, {"measurement": "Tmax", "setting": "[23]", "result": 2, "unit": "h"}, {"measurement": "half-life", "setting": "[24]", "result": 8.7, "unit": "h"}, {"measurement": "Papp B→A", "setting": "[25]", "result": 16, "unit": "×10⁻⁶ cm/s"}, {"measurement": "half-life", "setting": "[26]", "result": 9, "unit": "h"}, {"measurement": "bioavailability", "setting": "[27]", "result": 20, "unit": "%"}, {"measurement": "Ki", "setting": "Histamine H4 receptor [28]", "result": 1.2, "unit": "nM"}, {"measurement": "AUC", "setting": "[29]", "result": 20.6, "unit": "µM·h"}, {"measurement": "bioavailability", "setting": "[30]", "result": 114, "unit": "%"}, {"measurement": "bioavailability", "setting": "[31]", "result": 20.7, "unit": "%"}, {"measurement": "t1/2", "setting": "Rattus norvegicus [32]", "result": 2.2, "unit": "h"}, {"measurement": "Cmax", "setting": "[33]", "result": 310, "unit": "nM"}, {"measurement": "EC50", "setting": "Histamine H4 receptor [34]", "result": "> 10000", "unit": "nM"}, {"measurement": "C0", "setting": "[35]", "result": 1760, "unit": "nM"}, {"measurement": "Vdss", "setting": "Rattus norvegicus [36]", "result": 3.1, "unit": "L/kg"}, {"measurement": "EC50", "setting": "Histamine H4 receptor [37]", "result": 7.3, "unit": "nM"}, {"measurement": "Cmax", "setting": "[38]", "result": 600, "unit": "nM"}]}
